Only some compounds are listed: those with a hit (about 2.2% of all), similar ones and a draw of the others.
PfG6PD inh = PfG6PD (Plasmodium falciparum) enzyme inhibition; PfGluPho enzyme, NADPH resazurin-diaphorase fluorescence; inhibition, % at 20 µM; 0.78% of 350,000 active; AID 504690;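 active = inhibition reaching at least a set limit at 20 µM in the primary screen, cut at about 59% in these data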
Exocytosis inh = blocks lytic granule exocytosis | inhibition, % at 10 µM | TALL-104 LAMP-1 surface exposure, flow cytometry; cells stimulated with thapsigargin and PMA | 0.66% of 360,000 active;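 active = inhibition above about 55%, limit read from the data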
HKDC1 inhibitor = inhibitors of human hexokinase HKDC1. Q2TB90. recombinant HKDC1, G6PDH/diaphorase resazurin coupled fluorescence. inhibition, % at 20 µM. 0.16% of 340,000 active;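 active = inhibition above about 35% when tested at 20 µM, limit read from the data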
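System: Recombinant HKDC1 hexokinase | Amount: HKDC1 at 5 µg/mL | Reagent: Glucose with 1 mM ATP | Doses: Single 20 µM dose | Incubation: Reaction time 90 min, room temperature, protected from light | Signal: Coupled resazurin fluorescence, excitation 525 nm, emission 613 nm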
ABHD5 PLIN5 PPI = blocks binding of human ABHD5 to perilipin-5. Q00G26+Q8WTS1. Split G. princeps luciferase complementation, luminescence, 4 h. inhibition, % at 4 µM. 0.78% of 360,000 active. AID 602281;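 active = inhibition above the mean inhibition across every tested compound plus 3 SD, cut at about 22% in these data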
Target sequence (Q00G26 whole entry, looked up): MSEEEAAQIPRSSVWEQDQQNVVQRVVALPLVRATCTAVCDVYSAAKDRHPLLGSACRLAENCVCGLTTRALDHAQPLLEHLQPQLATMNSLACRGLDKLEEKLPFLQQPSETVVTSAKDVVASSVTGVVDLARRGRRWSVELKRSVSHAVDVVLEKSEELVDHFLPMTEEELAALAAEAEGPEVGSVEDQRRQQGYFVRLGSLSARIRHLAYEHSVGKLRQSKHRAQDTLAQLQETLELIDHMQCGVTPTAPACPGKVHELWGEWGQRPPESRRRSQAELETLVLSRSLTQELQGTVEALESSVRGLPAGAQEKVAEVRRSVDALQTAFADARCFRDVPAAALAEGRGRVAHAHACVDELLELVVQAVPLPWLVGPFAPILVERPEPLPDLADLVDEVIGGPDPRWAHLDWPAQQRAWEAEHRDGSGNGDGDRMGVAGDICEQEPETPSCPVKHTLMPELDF
Target sequence (Q8WTS1 whole entry, looked up): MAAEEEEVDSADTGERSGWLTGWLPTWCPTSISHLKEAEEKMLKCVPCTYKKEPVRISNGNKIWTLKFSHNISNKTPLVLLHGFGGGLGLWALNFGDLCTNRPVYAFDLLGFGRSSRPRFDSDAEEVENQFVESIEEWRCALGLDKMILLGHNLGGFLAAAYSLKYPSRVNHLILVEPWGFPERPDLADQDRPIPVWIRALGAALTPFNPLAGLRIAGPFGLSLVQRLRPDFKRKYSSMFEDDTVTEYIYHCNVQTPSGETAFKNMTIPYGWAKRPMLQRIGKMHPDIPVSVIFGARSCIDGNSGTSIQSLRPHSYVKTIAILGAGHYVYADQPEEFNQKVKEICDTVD
Granule exo CP1 = blocks lytic granule exocytosis; TALL-104 cells, LAMP-1 externalization, flow cytometry; stimulated with PMA plus thapsigargin; shares compounds with Exocytosis inh; 11% of 1,500 active; inhibition, % at 10 µM; in the data active = inhibition above about 60%
Of the large screens only hits and unclear results are named; the others gave an inactive call (follow-up assays come after a bar, where shown).

COc1ccc(N2CCN(c3ncnc4scc(-c5ccc(F)cc5)c34)CC2)cc1	none
COc1ccc(CN2CCCC(N3CCN(c4cccc(Cl)c4)CC3)C2)cc1OC (stereo not given)	Exocytosis inh 67.2 | Granule exo CP1 inactive
O=C(Nc1cnn(Cc2ccccc2)c1)c1cc2nc(-c3ccco3)cc(C(F)(F)F)n2n1	Exocytosis inh 96.2 | Granule exo CP1 inactive
COc1ccc(N2CCN(c3ncnc4scc(-c5ccc(C)cc5)c34)CC2)cc1	Exocytosis inh 80.4 | Granule exo CP1 inactive
O=C(CN1CCN(c2ccc([N+](=O)[O-])cc2)CC1)c1ccccc1	none
Cn1c(=O)n(Cc2ccccc2Cl)c2ccccc21	none
Cc1cccc(Cn2nc(C(C)(C)C)cc2C(=O)Nc2ccc(F)cc2)c1	Exocytosis inh 55.7 | Granule exo CP1 inactive
CCOc1ccc(CN2CCN(c3ncnc4scc(-c5ccccc5)c34)CC2)cc1	Exocytosis inh 87.0 | Granule exo CP1 inactive
CCOC(=O)COc1ccc2ccccc2c1/C=C/[N+](=O)[O-]	none
C[C@@H]1CN([C@@H](C)CO)C(=O)c2cc(NS(C)(=O)=O)ccc2O[C@@H]1CN(C)Cc1ccc(C(F)(F)F)cc1	Exocytosis inh 61.5 | Granule exo CP1 inactive
CCOC(=O)c1c(NC(=O)c2ccn(CC)n2)sc2c1CCC2	Exocytosis inh 79.6 | Granule exo CP1 inactive
CCCCCCN1C[C@H](n2cc(-c3ccc(F)cc3)nn2)[C@@H](O)C[C@@H]1c1ccc(Cl)cc1	Exocytosis inh 58.5 (no result: HKDC1 inhibitor) | Granule exo CP1 inactive
CCN(CC)S(=O)(=O)c1ccc(S(=O)(=O)N2CCC(N3CCCCC3)CC2)cc1	Exocytosis inh 62.1 | Granule exo CP1 inactive
CCCN(CC(=O)Nc1ccccc1OC)C(C)C(=O)NC(C)CCc1ccccc1 (stereo not given)	Exocytosis inh 69.7 | Granule exo CP1 inactive
COc1ccc(NC(=O)N(C2CCCCC2)C2CCN(C(C)C)CC2)c(OC)c1	Exocytosis inh 70.2 | Granule exo CP1 inactive
CCC(C)c1ccc(NC(=O)c2c([N+](=O)[O-])cnn2CC)cc1 (stereo not given)	none
COc1ccccc1NC(=O)CSc1nc2sc(C)c(C)c2c(=O)n1C	Exocytosis inh 59.7 | Granule exo CP1 inactive
CCCCCCCn1c2c(c(=N)c3ccccc31)CCC2	Exocytosis inh 71.2 | Granule exo CP1 inactive
NS(=O)(=O)c1ccc(CCNC(c2ccccc2)c2ccccc2)cc1	none
Cc1cccc(S(=O)(=O)Nc2ccc(S(=O)(=O)Nc3nccs3)cc2)c1	Exocytosis inh 60.9 | Granule exo CP1 inactive
COc1ccc(OC)c(Nc2nc(-c3ccncc3)nc3ccccc23)c1	Exocytosis inh 83.2 | Granule exo CP1 inactive
Cc1cc(C)n(CCCNC(=O)c2ccc(C)c(S(=O)(=O)N3CCOCC3)c2)n1	none
O=C1S/C(=C\c2ccc(O)c([N+](=O)[O-])c2)C(=O)N1c1ccccc1Cl	none
CC1(CCc2ccccc2)NC(=O)N(CC(=O)Nc2ccc3c(c2)OCCO3)C1=O (stereo not given)	none
O=C(Nc1nc(-c2ccccc2)cs1)c1ccc2c(=O)n3c(nc2c1)CCCCC3	Exocytosis inh 97.2 | Granule exo CP1 68.2
CCCCn1c(=N)n(CC(=O)c2ccc(Br)s2)c2ccccc21	Exocytosis inh 82.5 | Granule exo CP1 95.8
CCCCC1(CO)C(=O)N(c2ccccc2)N(c2ccccc2)C1=O	none
COc1cccc(-c2nc(NC3CCCC3)c3ccccc3n2)c1O	Exocytosis inh 77.9 | Granule exo CP1 inactive
COc1ccccc1/C=C\C=N\n1c(-c2ccc(Cl)cc2)n[nH]c1=S	none
COc1ccccc1N(Cc1ccccc1)S(=O)(=O)c1cccc(C(=O)N2CCCCC2)c1	none
CC(=O)C1=C(O)C(=O)N(c2cccc(Br)c2)C1c1ccccc1Cl (stereo not given)	none
CC(NC(=S)Nc1ccc(F)cc1)c1ccccc1 (stereo not given)	Exocytosis inh 73.8 | Granule exo CP1 inactive
O=C(/C=C/c1ccc(O)cc1)c1ccccc1	none
O=c1c(C(c2ccc(Br)cc2)c2c(O)nc3n(c2=O)CCCS3)c(O)nc2n1CCCS2	none
CN(C(=O)c1ccccc1C(=O)OCC(=O)c1ccc(Br)cc1)c1ccccc1	none
COc1ccccc1C(=O)NCC1(c2ccccc2)CCCC1	Exocytosis inh 80.5 | Granule exo CP1 inactive
O=C(NC1CC1)c1cccc(Nc2ccc(-c3ccc4c(c3)OCCO4)nn2)c1	Exocytosis inh 71.0 | Granule exo CP1 inactive
COc1ccc(/C=C/C(=O)NCC2COc3ccccc3O2)cc1OC (stereo not given)	none
CN(CC(=O)NCCc1ccc(F)cc1)Cc1ccc(Br)cc1	Exocytosis inh 69.8 | Granule exo CP1 inactive
COCCn1c(SCC(=O)Nc2ccccc2OC)nc2c(oc3ccccc32)c1=O	Exocytosis inh 64.6 | Granule exo CP1 inactive
O=C(CCN1CCOCC1)c1ccc(N2CCCCC2)cc1	none
CC(=O)N1CCN(S(=O)(=O)c2cccc(C(=O)NCCC3=CCCCC3)c2)CC1	Exocytosis inh 66.8 | Granule exo CP1 inactive
O=C1CC(Cc2ccccc2)C(=O)N1CCc1ccc2c(c1)OCO2 (stereo not given)	Exocytosis inh 76.5 | Granule exo CP1 inactive
Oc1ccccc1Nc1nc(NCc2ccco2)c2ccccc2n1	Exocytosis inh 61.2 | Granule exo CP1 89.0
CCN(CC)S(=O)(=O)c1cc(NC(=O)c2ccc(-n3cncn3)c([N+](=O)[O-])c2)ccc1C	none
CCN(CC(=O)NCc1cccs1)C(=O)c1cccc(S(=O)(=O)N2CCc3ccccc32)c1	Exocytosis inh 64.9 | Granule exo CP1 inactive
c1ccc(Nc2nc(NCc3ccco3)c3ccccc3n2)cc1	Exocytosis inh 76.9 | Granule exo CP1 inactive
O=C(CCN1CCN(c2ccccc2)CC1)c1ccc(Cl)cc1	Exocytosis inh 79.2 | Granule exo CP1 inactive
COc1ccccc1C(C)NCC(=O)NC(=O)NCc1ccco1 (stereo not given)	none
COc1ccc(S(=O)(=O)N2CCCC(N(C)CCc3ccccc3)C2)cc1OC (stereo not given)	none
CCCn1c(C(C)Nc2nc(-c3ccc(Cl)c([N+](=O)[O-])c3)cs2)nc2cc(Cl)c(N3CCCCC3)cc21 (stereo not given)	none
Cc1c(NC(=O)COc2cccc(Br)c2)c(=O)n(-c2ccccc2)n1C	Exocytosis inh 69.9 | Granule exo CP1 inactive
C[C@H](CO)N1C[C@H](C)[C@@H](CN(C)C(=O)NC2CCCCC2)Oc2ccc(NS(C)(=O)=O)cc2C1=O	Exocytosis inh 73.4 | Granule exo CP1 inactive
c1ccc(-c2nc(NC3CCCC3)c3ccccc3n2)cc1	Exocytosis inh 57.4 | Granule exo CP1 inactive
Cc1ccccc1Nc1nc(N)nc(COC(=O)c2ccc(S(=O)(=O)N(C)C)cc2)n1	Exocytosis inh 63.0 | Granule exo CP1 inactive
COc1ccccc1C(=O)C1CCCN(C(=O)c2ccco2)C1 (stereo not given)	none
COc1ccc(OC)c(C2NC(=O)c3sc(=S)n(-c4ccccc4)c3N2)c1 (stereo not given)	none
CCOc1ccc(S(=O)(=O)Nc2cccc(C(=O)N3CCN(c4ccccn4)CC3)c2)cc1	Exocytosis inh 55.5 (no result: HKDC1 inhibitor) | Granule exo CP1 inactive

Bioassay records as filed in PubChem.
